Broadly, the Kp is the ratio of the level in a tissue or fluid to that in plasma or blood.

Here are results for 1 compound from ChEMBL document CHEMBL1151761, “Radiohalogenated prostate-specific membrane antigen (PSMA)-based ureas as imaging agents for prostate cancer” (J Med Chem, 2008).

Molecules are shown by their SMILES.

Type in all cases: ADME, organism-based
A short description of data set [1]: Biodistribution in PC3 flu tumor of PSMA expressing human PC3 PIP and PSMA deficient human PC3 flu cells xenografted SCID mouse at 2 uCi, iv after 2 hrs. Conditions: in vivo. The procedure, abridged:
(§1)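 Male SCID mice carried subcutaneous PSMA+ PC-3 PIP (left shoulder) and PC-3 flu (right shoulder) xenografts, 1-5 × 10^6 cells in HBSS, and were used at 3-5 mm tumor diameter. Tail-vein injection of 2 µCi radioligand; four mice per time point, killed by cervical dislocation. %ID/g from a standard dilution of the dose, decay-corrected, mean ± SD; PIP tumor:organ ratios.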
For orientation: A xenograft is tissue or cells of one species grown in another, often human tumour cells in immunodeficient mice.

Data set [2] deals with Muscle tissue. Put plainly: Biodistribution in muscle of PSMA expressing human PC3 PIP and PSMA deficient human PC3 flu cells xenografted SCID mouse at 2 uCi, iv after 30 mins. The conditions noted are these: in vivo, 0.5 h.
The nature of data set [3]: Ratio of drug level in tumor to liver of human PSMA expressing PC3 PIP and PSMA deficient human PC3 flu cells xenografted SCID mouse at 2 uCi, iv after 60 mins. Conditions: in vivo, 1 h. The method in brief:
as §1

Data set [4] is described as follows: Biodistribution in PC3 flu tumor of PSMA expressing human PC3 PIP and PSMA deficient human PC3 flu cells xenografted SCID mouse at 2 uCi, iv after 30 mins. Conditions: in vivo, 0.5 h. The procedure, abridged:
as §1

Data set [5] relates to Blood. Put plainly: Biodistribution in blood of PSMA expressing human PC3 PIP and PSMA deficient human PC3 flu cells xenografted SCID mouse at 2 uCi, iv after 5 hrs. Conditions: in vivo.
Data set [6] is described as follows: Biodistribution in large intestine of PSMA expressing human PC3 PIP and PSMA deficient human PC3 flu cells xenografted SCID mouse at 2 uCi, iv after 30 mins. The conditions noted are these: in vivo, 0.5 h. The procedure, abridged:
as §1

Data set [7] is described as follows: Biodistribution in PC3 PIP tumor of PSMA expressing human PC3 PIP and PSMA deficient human PC3 flu cells xenografted SCID mouse at 2 uCi, iv after 5 hrs. Conditions: in vivo.
The nature of data set [8]: Ratio of drug level in tumor to lung of human PSMA expressing PC3 PIP and PSMA deficient human PC3 flu cells xenografted SCID mouse at 2 uCi, iv after 30 mins. Conditions: in vivo, 0.5 h. The procedure, abridged: as §1
The nature of data set [9]: Ratio of drug level in tumor to blood of human PSMA expressing PC3 PIP and PSMA deficient human PC3 flu cells xenografted SCID mouse at 2 uCi, iv after 30 mins. The procedure, abridged: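 Male SCID mice carried subcutaneous xenografts of PSMA+ PC-3 PIP cells behind the left shoulder and PSMA− PC-3 flu cells behind the right (1–5 × 10^6 cells in HBSS), used at a tumour diameter of 3–5 mm. Each mouse received 2 μCi of radioiodinated tracer via the tail vein. Tissues were harvested at each time point for %ID/g against a standard dilution of the dose, decay-corrected. Ratios are PIP tumour:organ.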

Data set [10] is described as follows: Biodistribution in PC3 flu tumor of PSMA expressing human PC3 PIP and PSMA deficient human PC3 flu cells xenografted SCID mouse at 2 uCi, iv after 60 mins. The conditions noted are these: in vivo, 1 h. The procedure, abridged:
as §1

Data set [11] is described as follows: Ratio of drug level in tumor to bladder of human PSMA expressing PC3 PIP and PSMA deficient human PC3 flu cells xenografted SCID mouse at 2 uCi, iv after 30 mins. The conditions noted are these: in vivo, 0.5 h. The procedure, abridged: as §1
Data set [12] in a line: Ratio of drug level in tumor to small intestine of human PSMA expressing PC3 PIP and PSMA deficient human PC3 flu cells xenografted SCID mouse at 2 uCi, iv after 60 mins. The conditions noted are these: in vivo, 1 h. The method in brief:
(§2)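 Male SCID mice carried subcutaneous xenografts: PSMA+ PC-3 PIP behind the left shoulder and PSMA− PC-3 flu behind the right, 1–5 × 10^6 cells in HBSS. Mice were used at 3–5 mm tumor diameter. 2 μCi was given by tail vein, and 4 mice per time point were killed by cervical dislocation. %ID/g came from a standard dilution of the dose, decay-corrected. Ratio is PIP tumor %ID/g to organ %ID/g.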

The nature of data set [13]: Ratio of drug level in tumor to heart of human PSMA expressing PC3 PIP and PSMA deficient human PC3 flu cells xenografted SCID mouse at 2 uCi, iv after 5 hrs. Conditions: in vivo. The procedure, abridged:
as §1

Data set [14] is described as follows: Ratio of drug level in tumor to lung of human PSMA expressing PC3 PIP and PSMA deficient human PC3 flu cells xenografted SCID mouse at 2 uCi, iv after 60 mins. The conditions noted are these: in vivo, 1 h. The procedure, abridged: as §1
Data set [15] can be described thus: Biodistribution in small intestine of PSMA expressing human PC3 PIP and PSMA deficient human PC3 flu cells xenografted SCID mouse at 2 uCi, iv after 60 mins. Conditions: in vivo, 1 h. The method in brief:
as §1

Data set [16] has as its system Spleen. As to the kind of experiment: Biodistribution in spleen of PSMA expressing human PC3 PIP and PSMA deficient human PC3 flu cells xenografted SCID mouse at 2 uCi, iv after 30 mins. The conditions noted are these: in vivo, 0.5 h.
Data set [17] can be described thus: Biodistribution in small intestine of PSMA expressing human PC3 PIP and PSMA deficient human PC3 flu cells xenografted SCID mouse at 2 uCi, iv after 30 mins. The conditions noted are these: in vivo, 0.5 h. The method in brief: as §1
For data set [18], the system named is Pancreas. Put plainly: Biodistribution in pancreas of PSMA expressing human PC3 PIP and PSMA deficient human PC3 flu cells xenografted SCID mouse at 2 uCi, iv after 30 mins. The conditions noted are these: in vivo, 0.5 h.
Data set [19] can be described thus: Ratio of drug level in tumor to stomach of human PSMA expressing PC3 PIP and PSMA deficient human PC3 flu cells xenografted SCID mouse at 2 uCi, iv after 60 mins. The conditions noted are these: in vivo, 1 h. The method in brief:
as §2

Data set [20] has as its system Heart. Put plainly: Biodistribution in heart of PSMA expressing human PC3 PIP and PSMA deficient human PC3 flu cells xenografted SCID mouse at 2 uCi, iv after 2 hrs. Conditions: in vivo.

In the case of `O=C(O)CC[C@H](NC(=O)N[C@@H](CCCCNC(=O)c1ccc([18F])cc1)C(=O)O)C(=O)O`, the Drug uptake turned out to be 0.25 % ID/g in [1]; 2.4 % ID/g in data set [2]; 0.8 % ID/g in data set [4]; 0.03 % ID/g in data set [5]; 1.2 % ID/g in [6]; 3.5 % ID/g in [7]. The Drug uptake was determined as 0.3 % ID/g in data set [10]; 0.6 % ID/g in [15]; 12.7 % ID/g in [16]; 1.7 % ID/g in [17]; 0.8 % ID/g in [18]; 0.15 % ID/g in [20]. Also, the Ratio in data set [3] was determined as 1; in [8], 5; in [11], 1; in [12], 11; in data set [13] it was 117; in data set [14], 13. Moreover, in data set [19], the Ratio stood at 26. The concentration ratio (Kp) at 0.5 h in data set [9] is 3.
